According to ChEMBL document CHEMBL3813699, “Structure-Activity Relationships of a Diverse Class of Halogenated Phenazines That Targets Persistent, Antibiotic-Tolerant Bacterial Biofilms and Mycobacterium tuberculosis” (J Med Chem, 2016):
Values after ≈ are worked out from the molar mass of the structure shown.

How the values were obtained:
Staphylococcus aureus [1] = experiment: Antibacterial activity against methicillin-resistant Staphylococcus aureus BAA-1707 incubated for 16 to 18 hrs by broth microdilution method; assay type: functional
[2] = tested on: Staphylococcus epidermidis; experiment: Antibacterial activity against Staphylococcus epidermidis ATCC 12228 incubated for 16 to 18 hrs by broth microdilution method; assay type: functional
[3] = tested on: Staphylococcus epidermidis; experiment: Antibacterial activity against methicillin-resistant Staphylococcus epidermidis ATCC 35984 incubated for 16 to 18 hrs by broth microdilution method; assay type: functional
[4] = Induction of hemolysis in human RBC at 200 uM incubated for 1 hr; assay type: cell-based, Erythrocyte; settings: red blood cells, read-out: Activity
How it was run: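 Human RBCs (EDTA), washed three times in Tris-buffered saline pH 7.2; 2% hRBC with compound at final 200 µM, 1 h 37 °C; supernatant OD405; % hemolysis relative to DMSO (0%) and Triton X (100%).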

Enterococcus faecium [5] = experiment: Antibacterial activity against vancomycin-resistant Enterococcus faecium ATCC 700221 incubated for 16 to 18 hrs by broth microdilution method; assay type: functional
Staphylococcus aureus [6] = experiment: Antibiofilm activity against methicillin-resistant Staphylococcus aureus isolate 2 assessed as biofilm eradication incubated for 24 hrs by CBD assay; assay type: functional; settings: for MBC: Staphylococcus aureus, isolate 2, 24 h
How it was run: (§1)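 Calgary Biofilm Device: pegs inoculated with mid-log culture diluted 1,000-fold in TSB + 0.5% glucose, 24 h 37 °C; washed pegs challenged with 2-fold dilutions 24 h 37 °C; pegs moved to fresh TSBG 24 h; MBEC = lowest concentration leaving no turbidity; 2–6 independent experiments.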

Staphylococcus aureus [7] = experiment: Antibiofilm activity against methicillin-resistant Staphylococcus aureus BAA-1707 assessed as biofilm eradication incubated for 24 hrs by CBD assay; assay type: functional; settings: for MBC: Staphylococcus aureus, BAA-1707, 24 h; how it was run: as §1
Staphylococcus aureus [8] = experiment: Antibacterial activity against methicillin-resistant Staphylococcus aureus clinical isolate 2 incubated for 16 to 18 hrs by broth microdilution method; assay type: functional
Staphylococcus aureus [9] = experiment: Antibacterial activity against methicillin-resistant Staphylococcus aureus BAA-44 incubated for 16 to 18 hrs by broth microdilution method; assay type: functional
Enterococcus faecium [10] = experiment: Antibiofilm activity against […]-resistant Enterococcus faecium ATCC 700221 assessed as biofilm eradication incubated for 24 hrs by CBD assay; assay type: functional; settings: for MBC: Enterococcus faecium, ATCC 700221, 24 h; how it was run: as §1
[11] = tested on: Staphylococcus epidermidis; experiment: Antibacterial activity against methicillin-resistant Staphylococcus epidermidis ATCC 35984 assessed as biofilm eradication incubated for 24 hrs by CBD assay; assay type: functional; settings: for MBC: Staphylococcus epidermidis, ATCC 35984, 24 h; how it was run: as §1
HeLa = experiment: Cytotoxicity against human HeLa cells after 24 hrs by LDH release assay; assay type: cell-based
How it was run: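 HeLa in DMEM + 10% FBS, 37 °C 5% CO2, at 70–80% confluence treated with 25, 50, 100 µM for 24 h; DMSO vehicle; Triton X-100 2% v/v max-LDH control, medium-only negative; supernatant with LDH reaction mix 30 min room temperature, stopped, absorbance 490 nm.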

Row | Compound | MIC (Staphylococcus aureus [1]) [µM] | MIC [2] [µM] | MIC [3] [µM] | hemolysis at 1 h, 200 µM [4] [%] | MIC (Enterococcus faecium [5]) [µM] | MBEC (Staphylococcus aureus [6]) [µM] | MBC (Staphylococcus aureus [6]) [µM] | MBEC (Staphylococcus aureus [7]) [µM] | MBC (Staphylococcus aureus [7]) [µM] | MIC (Staphylococcus aureus [8]) [µM] | MIC (Staphylococcus aureus [9]) [µM] | MBEC (Enterococcus faecium [10]) [µM] | MBC (Enterococcus faecium [10]) [µM] | MBEC [11] [µM] | MBC [11] [µM] | IC50 (HeLa) [µM]
1 | Oc1c(Br)cc(Br)c2nc3ccc(Br)cc3nc12 | 0.2 (≈ 0.0866 µg/mL) | 3.13 (≈ 1.35 µg/mL) | 3.13 (≈ 1.35 µg/mL) | 2.1 | 0.78 (≈ 0.338 µg/mL) | 25 | 50 (≈ 21.6 µg/mL) | 12.5 | 12.5 (≈ 5.41 µg/mL) |  |  |  |  |  |  | 
2 | Oc1c(Cl)cc(Cl)c2nc3ccccc3nc12 | 3.13 (≈ 0.83 µg/mL) | 3.13 (≈ 0.83 µg/mL) | 3.13 (≈ 0.83 µg/mL) | ≤ 1 | 12.5 (≈ 3.31 µg/mL) | >1000 | 62.5 (≈ 16.6 µg/mL) |  |  | 3.13 (≈ 0.83 µg/mL) | 3.13 (≈ 0.83 µg/mL) |  |  |  |  | 
3 | C=CCc1cc(Br)c2nc3ccccc3nc2c1O |  | > 100 |  |  | > 100 |  |  |  |  | > 100 |  |  |  |  |  | 
4 | Oc1c(Cl)cc(Br)c2nc3ccccc3nc12 |  | 3.13 (≈ 0.969 µg/mL) | 1.56 (≈ 0.483 µg/mL) | ≤ 1 | 6.25 (≈ 1.93 µg/mL) | >1000 | 62.5 (≈ 19.3 µg/mL) |  |  |  | 3.13 (≈ 0.969 µg/mL) | 11.7 | 11.7 (≈ 3.62 µg/mL) | 375 | 31.3 (≈ 9.69 µg/mL) | > 100
5 | Oc1c(Br)cc(Br)c2nc3cc4ccccc4cc3nc12 | 50 (≈ 20.2 µg/mL) | 12.5 (≈ 5.05 µg/mL) |  | ≤ 1 |  | >200 | 200 (≈ 80.8 µg/mL) |  |  | > 100 | 75 (≈ 30.3 µg/mL) |  |  |  |  | 
6 | CN[C@@H](CC(C)C)C(=O)N[C@H]1C(=O)N[C@@H](CC(N)=O)C(=O)N[C@H]2C(=O)N[C@H]3C(=O)N[C@H](C(=O)N[C@@H](C(=O)O)c4cc(O)cc(O)c4-c4cc3ccc4O)[C@H](O)c3ccc(c(Cl)c3)Oc3cc2cc(c3O[C@H]2O[C@@H](CO)[C@H](O)[C@@H](O)[C@@H]2O[C@@H]2C[C@@](C)(N)[C@@H](O)[C@@H](C)O2)Oc2ccc(cc2Cl)[C@H]1O |  | 1.17 (≈ 1.7 µg/mL) |  | ≤ 1 | > 100 | >2000 | 3 (≈ 4.35 µg/mL) | >2000 | 3.9 (≈ 5.65 µg/mL) |  |  | 150 | > 200 | >2000 | 3 (≈ 4.35 µg/mL) | 
7 | NC(=O)c1cnccn1 [PYRAZINAMIDE] |  |  |  |  |  | >2000 | > 2000 |  |  |  |  |  |  |  |  | 
8 | CCCCCCCCCC(=O)N[C@@H](Cc1c[nH]c2ccccc12)C(=O)N[C@H](CC(N)=O)C(=O)N[C@@H](CC(=O)O)C(=O)N[C@@H]1C(=O)NCC(=O)N[C@@H](CCCN)C(=O)N[C@@H](CC(=O)O)C(=O)N[C@H](C)C(=O)N[C@@H](CC(=O)O)C(=O)NCC(=O)N[C@H](CO)C(=O)N[C@@H]([C@H](C)CC(=O)O)C(=O)N[C@@H](CC(=O)c2ccccc2N)C(=O)O[C@@H]1C [DAPTOMYCIN] |  |  |  | 1.7 |  |  |  |  |  |  |  |  |  |  |  | 
9 | O=C(O)CN(CCN(CC(=O)O)CC(=O)O)CC(=O)O [EDETIC ACID] |  |  |  | 3 |  | >2000 | 2000 (≈ 584 µg/mL) |  |  |  |  |  |  | >2000 | 1000 (≈ 292 µg/mL) | 
10 | N#CC(C#N)=NNc1cccc(Cl)c1 [CARBONYL CYANIDE M-CHLOROPHENYLHYDRAZONE] |  |  |  | 3.5 |  | 1000 | 31.3 (≈ 6.4 µg/mL) |  |  |  |  |  |  | 93.8 | 31.3 (≈ 6.4 µg/mL) | 
11 | Oc1c(I)cc(Cl)c2nc3ccccc3nc12 | 3.13 (≈ 1.12 µg/mL) | 25 (≈ 8.91 µg/mL) | 25 (≈ 8.91 µg/mL) | ≤ 1 | 6.25 (≈ 2.23 µg/mL) | 250 | 93.8 (≈ 33.4 µg/mL) |  |  | 25 (≈ 8.91 µg/mL) | 12.5 (≈ 4.46 µg/mL) |  |  | 250 | 125 (≈ 44.6 µg/mL) | 
12 | CC(=O)N[C@@H](CS)C(=O)O [ACETYLCYSTEINE] |  |  |  |  |  | >2000 | > 2000 |  |  |  |  | >2000 | > 2000 | >2000 | > 2000 | 
13 | CCCCc1cc(Br)c(O)c2nc3ccccc3nc12 |  |  |  | 11.5 | 0.78 (≈ 0.258 µg/mL) | 188 | 46.9 (≈ 15.5 µg/mL) | 62.5 | 46.9 (≈ 15.5 µg/mL) | 3.13 (≈ 1.04 µg/mL) |  | 2 | 2 (≈ 0.662 µg/mL) | 23.5 | 11.7 (≈ 3.88 µg/mL) | 
14 | Cc1nc2c(Br)cc(Br)c(O)c2nc1C |  | 12.5 (≈ 4.15 µg/mL) |  | ≤ 1 | 25 (≈ 8.3 µg/mL) | 1500 | 125 (≈ 41.5 µg/mL) |  |  |  | 6.25 (≈ 2.07 µg/mL) |  |  |  |  | 
15 | Oc1cccc2nc3cc(Cl)c(Cl)cc3nc12 |  | > 100 | > 100 |  | > 100 |  |  |  |  | > 100 |  |  |  |  |  | 
16 | Oc1c(Cl)cc(I)c2nc3ccccc3nc12 | 1.56 (≈ 0.556 µg/mL) | 1.56 (≈ 0.556 µg/mL) | 1.56 (≈ 0.556 µg/mL) | 5.1 | 6.25 (≈ 2.23 µg/mL) | 125 | 15.6 (≈ 5.56 µg/mL) |  |  | 1.56 (≈ 0.556 µg/mL) | 1.56 (≈ 0.556 µg/mL) |  |  |  |  | > 100
17 | Oc1c(Br)cc(Cl)c2nc3ccccc3nc12 |  |  | 1.56 (≈ 0.483 µg/mL) | ≤ 1 | 6.25 (≈ 1.93 µg/mL) | 375 | 46.9 (≈ 14.5 µg/mL) |  |  | 1.56 (≈ 0.483 µg/mL) | 1.56 (≈ 0.483 µg/mL) | 3.9 | 7.8 (≈ 2.41 µg/mL) | 46.9 | 11.7 (≈ 3.62 µg/mL) | > 100
18 | Oc1c(Br)cc(Br)c2nccnc12 | 6.25 (≈ 1.9 µg/mL) | 18.8 (≈ 5.71 µg/mL) | 18.8 (≈ 5.71 µg/mL) | 1.8 | 100 (≈ 30.4 µg/mL) | >2000 | 1500 (≈ 456 µg/mL) |  |  | 25 (≈ 7.6 µg/mL) | 12.5 (≈ 3.8 µg/mL) |  |  |  |  | > 100
19 | Oc1c(I)cc(Br)c2nc3ccccc3nc12 |  |  |  |  | 6.25 (≈ 2.51 µg/mL) | 250 | 46.9 (≈ 18.8 µg/mL) |  |  |  |  |  |  |  |  | 
20 | COc1cccc2nc3cc(Cl)c(Cl)cc3nc12 |  | > 100 | > 100 |  | > 100 |  |  |  |  | > 100 |  |  |  |  |  | 
21 | Oc1c(I)cc(I)c2nc3ccccc3nc12 | 3.13 (≈ 1.4 µg/mL) | 1.56 (≈ 0.699 µg/mL) | 1.17 (≈ 0.524 µg/mL) | ≤ 1 | 6.25 (≈ 2.8 µg/mL) | 93.8 | 31.3 (≈ 14 µg/mL) |  |  | 3.13 (≈ 1.4 µg/mL) | 3.13 (≈ 1.4 µg/mL) | 15.6 | 23.5 (≈ 10.5 µg/mL) | 23.5 | 31.3 (≈ 14 µg/mL) | > 100
22 | C=CCc1cc(Br)c2nc3cc(Br)c(Br)cc3nc2c1O |  | > 100 |  |  | > 100 |  |  |  |  | > 100 |  |  |  |  |  | 
23 | Oc1c(I)cc(I)c2nccnc12 | 1.56 (≈ 0.621 µg/mL) | 6.25 (≈ 2.49 µg/mL) | 3.13 (≈ 1.25 µg/mL) | ≤ 1 | 12.5 (≈ 4.97 µg/mL) | >2000 | > 2000 |  |  | 3.13 (≈ 1.25 µg/mL) | 1.56 (≈ 0.621 µg/mL) |  |  | >1000 | 750 (≈ 298 µg/mL) | 
